In one assay the target is D(2) dopamine receptor (Rattus norvegicus, UniProt P61169). The experiment in a line: Displacement of [3H]spiperone from rat brain Dopamine receptor D2. The procedure, abridged:
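Striata from male Sprague–Dawley rats homogenized in Tris-HCl pH 7.4. Buffer held 10 μM pargiline, 0.1% ascorbic acid, 120 mM NaCl, 5 mM KCl, 2 mM CaCl2, 1 mM MgCl2. Incubated with 0.2–0.6 nM [3H]spiperone for 15 min at 37 °C. Nonspecific binding defined with 1 μM (+)-butaclamol. Filtration, scintillation counting. Ki by Cheng–Prusoff.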
On the technique in general: Loss of bound radioactivity is the signal in a displacement assay; it reports binding, not function.

Assay [1] addresses T1, Adrenergic receptor alpha-2 (Rattus norvegicus, UniProt P22086+P19328+P22909).
T1 sequence (P22086 whole entry): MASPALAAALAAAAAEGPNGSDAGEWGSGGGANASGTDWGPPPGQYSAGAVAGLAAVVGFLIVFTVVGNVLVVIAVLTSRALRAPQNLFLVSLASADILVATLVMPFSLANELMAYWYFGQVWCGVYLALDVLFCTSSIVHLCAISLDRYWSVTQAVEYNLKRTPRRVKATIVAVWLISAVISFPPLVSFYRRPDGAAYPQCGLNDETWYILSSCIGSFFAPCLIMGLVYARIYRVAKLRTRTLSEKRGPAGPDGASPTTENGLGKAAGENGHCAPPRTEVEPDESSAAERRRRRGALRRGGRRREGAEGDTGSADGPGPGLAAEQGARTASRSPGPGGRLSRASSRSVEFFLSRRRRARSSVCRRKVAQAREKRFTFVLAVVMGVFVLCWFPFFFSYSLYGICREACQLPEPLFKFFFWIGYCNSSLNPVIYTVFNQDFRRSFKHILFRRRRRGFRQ
T1 sequence (P19328 whole entry): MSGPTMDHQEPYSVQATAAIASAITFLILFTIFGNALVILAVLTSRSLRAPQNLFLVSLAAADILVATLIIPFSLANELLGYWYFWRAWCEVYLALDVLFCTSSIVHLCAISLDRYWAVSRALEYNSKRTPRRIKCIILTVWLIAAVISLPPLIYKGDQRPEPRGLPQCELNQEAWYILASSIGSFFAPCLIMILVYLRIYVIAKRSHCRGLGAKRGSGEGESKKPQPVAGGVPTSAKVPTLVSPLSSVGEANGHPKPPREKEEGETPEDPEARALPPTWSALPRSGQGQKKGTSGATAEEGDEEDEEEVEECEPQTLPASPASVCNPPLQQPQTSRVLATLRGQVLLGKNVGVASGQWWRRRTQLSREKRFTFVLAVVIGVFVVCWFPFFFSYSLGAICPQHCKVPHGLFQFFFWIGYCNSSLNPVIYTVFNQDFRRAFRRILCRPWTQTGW
T1 sequence (P22909 whole entry): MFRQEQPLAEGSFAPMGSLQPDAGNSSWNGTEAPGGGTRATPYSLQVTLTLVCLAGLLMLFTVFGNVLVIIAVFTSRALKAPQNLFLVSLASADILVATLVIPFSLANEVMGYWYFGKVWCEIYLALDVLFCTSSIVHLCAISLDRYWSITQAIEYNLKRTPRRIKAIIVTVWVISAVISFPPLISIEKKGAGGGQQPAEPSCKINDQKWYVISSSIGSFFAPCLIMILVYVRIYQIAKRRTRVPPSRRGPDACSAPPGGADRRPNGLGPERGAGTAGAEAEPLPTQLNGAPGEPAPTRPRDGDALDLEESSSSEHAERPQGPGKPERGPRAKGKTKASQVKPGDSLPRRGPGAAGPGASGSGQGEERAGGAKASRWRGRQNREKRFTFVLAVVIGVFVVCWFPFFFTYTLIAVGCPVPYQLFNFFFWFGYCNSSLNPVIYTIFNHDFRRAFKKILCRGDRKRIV
The experiment in a line: Displacement of [3H]rauwolscine from rat brain Alpha-2 adrenergic receptor. In short, it runs like this:
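Rat cerebral cortex membranes (male Sprague–Dawley) were washed in Tris-HCl pH 7.4 and resuspended with 10 μM pargiline and 0.1% ascorbic acid. They were incubated 30 min at 25 °C with 0.5–1.5 nM [3H]rauwolscine. Nonspecific binding was taken with 10 μM phentolamine. Filtration and scintillation counting followed, and Ki was obtained by Cheng–Prusoff.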

Assay [2] has as its target T2, Alpha-1B adrenergic receptor (Rattus norvegicus) (UniProt P15823).
T2 sequence (whole entry): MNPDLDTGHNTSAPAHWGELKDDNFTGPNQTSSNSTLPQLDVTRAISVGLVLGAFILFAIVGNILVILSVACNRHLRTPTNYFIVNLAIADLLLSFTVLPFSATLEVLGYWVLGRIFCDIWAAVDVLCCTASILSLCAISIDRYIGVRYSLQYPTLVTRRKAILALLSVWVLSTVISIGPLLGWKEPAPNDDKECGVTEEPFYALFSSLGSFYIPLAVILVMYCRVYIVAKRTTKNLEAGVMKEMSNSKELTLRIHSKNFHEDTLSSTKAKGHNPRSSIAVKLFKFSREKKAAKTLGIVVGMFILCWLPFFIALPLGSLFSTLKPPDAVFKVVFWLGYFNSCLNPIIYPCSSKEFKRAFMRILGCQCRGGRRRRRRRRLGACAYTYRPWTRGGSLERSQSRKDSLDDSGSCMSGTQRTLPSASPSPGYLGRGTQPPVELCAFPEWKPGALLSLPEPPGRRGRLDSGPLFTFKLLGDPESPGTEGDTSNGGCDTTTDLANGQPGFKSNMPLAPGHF
The experiment in a line: Antagonism of Alpha-1B adrenergic receptor subtype (-)-phenylephrine-induced contraction of rat spleen. The assay is classed as functional, tissue-based. The procedure, abridged:
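Rat spleen, isometric cumulative (–)-phenylephrine curves at 30-min intervals; first discarded, second taken as control. Antagonist was equilibrated 30 min before the next curve.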

Assay [3] addresses T3, Alpha-1D adrenergic receptor (Homo sapiens, UniProt P25100).
T3 sequence (P25100 whole entry): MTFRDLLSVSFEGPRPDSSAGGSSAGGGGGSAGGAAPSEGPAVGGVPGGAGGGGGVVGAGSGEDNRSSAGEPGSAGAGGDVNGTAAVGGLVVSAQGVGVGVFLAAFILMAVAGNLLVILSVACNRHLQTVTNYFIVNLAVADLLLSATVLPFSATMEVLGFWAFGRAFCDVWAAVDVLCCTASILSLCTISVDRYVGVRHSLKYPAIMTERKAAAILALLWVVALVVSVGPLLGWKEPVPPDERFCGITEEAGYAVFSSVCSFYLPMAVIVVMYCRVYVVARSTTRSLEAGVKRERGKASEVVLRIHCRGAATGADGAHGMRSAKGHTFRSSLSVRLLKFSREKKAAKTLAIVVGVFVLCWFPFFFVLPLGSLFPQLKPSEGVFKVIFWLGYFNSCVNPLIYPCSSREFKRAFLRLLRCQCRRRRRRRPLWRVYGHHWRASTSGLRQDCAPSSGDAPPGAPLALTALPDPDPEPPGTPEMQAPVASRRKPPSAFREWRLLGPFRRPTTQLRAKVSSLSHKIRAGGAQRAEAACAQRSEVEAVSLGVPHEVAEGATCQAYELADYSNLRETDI
The assay is described as follows: Displacement of [3H]prazosin from human cloned Alpha-1D adrenergic receptor. The procedure, abridged: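 CHO cells stably transfected with each human α1 subtype; 30 μg membrane protein in 50 mM Tris-HCl pH 7.4 with 0.1–0.4 nM [3H]prazosin, 30 min at 25 °C. Competitors 1 pM–10 μM. Nonspecific binding defined with 10 μM phentolamine. Filtration, scintillation counting. Ki by Cheng–Prusoff; 2–3 experiments in triplicate.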

D(2) dopamine receptor, sequence (P61169 whole entry): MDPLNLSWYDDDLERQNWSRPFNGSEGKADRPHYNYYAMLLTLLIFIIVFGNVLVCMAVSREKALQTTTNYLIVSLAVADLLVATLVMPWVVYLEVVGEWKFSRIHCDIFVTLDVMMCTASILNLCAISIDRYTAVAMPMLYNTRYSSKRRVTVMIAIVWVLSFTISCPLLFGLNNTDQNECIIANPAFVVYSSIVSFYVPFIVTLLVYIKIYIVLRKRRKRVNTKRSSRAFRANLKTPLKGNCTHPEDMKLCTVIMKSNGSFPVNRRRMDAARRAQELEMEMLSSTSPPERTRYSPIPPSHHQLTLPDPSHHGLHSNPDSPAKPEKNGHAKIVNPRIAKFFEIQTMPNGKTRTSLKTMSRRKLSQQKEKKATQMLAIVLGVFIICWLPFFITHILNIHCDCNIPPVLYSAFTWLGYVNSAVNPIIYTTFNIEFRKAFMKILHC

The term Ki denotes the dissociation constant of the complex between target and ligand, obtained from inhibition or displacement. Read a high Ki as a looser hold on the target. Broadly, the pKb is −log10 of the Kb, conventionally taken in molar units. High values mean a small Kb, low ones a large Kb. Turning to `O[C@@H]1[C@H](NC[C@@H]2COc3ccccc3O2)CC[C@H]1Oc1ccccc1`, the inhibition constant (Ki) on D(2) dopamine receptor was 6170 nM; in assay [3] it was 16.2 nM. The “Log Ki” value in assay [1] was -6.27. The pKb in assay [2] stood at 6.83.

The molecule `O[C@@H]1[C@H](NC[C@H]2COc3ccccc3O2)CC[C@H]1Oc1ccccc1` had an inhibition constant Ki at D(2) dopamine receptor of 2400 nM. The “Log Ki” value in assay [1] was -6.05. In assay [2], this molecule showed a pKb of 7.13.

As for `O[C@H]1[C@@H](NC[C@H]2COc3ccccc3O2)CC[C@@H]1Oc1ccccc1`, the values for the Ki (at D(2) dopamine receptor; in assay [3]) were 2400 nM and 200 nM, respectively. Further, the “Log Ki” value in assay [1] is -6.23. Also, the pKb in assay [2] stood at 5.79.

In the case of `O[C@H]1[C@@H](NC[C@@H]2COc3ccccc3O2)CC[C@@H]1Oc1ccccc1`, the results for the inhibition constant Ki (on D(2) dopamine receptor; in assay [3]) were 1120 nM and 933 nM, respectively. Further, the “Log Ki” value in assay [1] was -6.21. Further, the pKb in assay [2] came to 5.44.

The values above are taken from ChEMBL document CHEMBL1132183 (J Med Chem, 1999).
